Measurements taken from the EternaBench riboswitch data.

System: MS2 coat protein
Test: apparent Kd, MS2 coat protein; higher = weaker binding; RNA-MaP array; FMN 200 µM where present
Procedure, shortened: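 Apparent Kd: the median of filtered binding-curve fits from single clusters. Designs were transcribed on Illumina sequencing-chip clusters by stalled E. coli RNA polymerase and titrated with SNAP-549-labelled MS2 coat protein from 0.7 or 1.5 nM, doubling to 3 µM, in 100 mM Tris-HCl pH 7.5, 80 mM KCl, 4 mM MgCl2, BSA, DTT, yeast tRNA and Tween-20. Each series ran without and then with constant ligand, and green signal was normalised to red-channel RNA signal and control-cluster median Fmax.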

[1] = designed as: OFF switch for flavin mononucleotide, no ligand
[2] = ligand present: flavin mononucleotide, designed as: OFF switch for flavin mononucleotide
[3] = designed as: ON switch for flavin mononucleotide, no ligand
[4] = ligand present: flavin mononucleotide, designed as: ON switch for flavin mononucleotide

Sequence | apparent Kd [1] [nM] | apparent Kd [2] [nM] | apparent Kd [3] [nM] | apparent Kd [4] [nM]
GGUGCUAUGUAGAAGGCAGAUCUGAUUCAGAUCUGAGGAUAUACAUGAGGAUCACCCAUGUUAUGCACCAGCACGAGAGUGCAG | 8.07 | 14 |  | 
GGUGGACAUGAGGAUCACCCAUGUGAGGAUAUCGGCCGGUUCGUGGUGGCUGGCCUCUCGAGAAGGCGCAUAGU | 58.1 | 71.9 |  | 
GGUGGACAUGAGGAUCACCCAUGUGAGGAUAUCGGCUAUCUACUCGCUGACGGCUGCUCGAGAAGGCGCAUUGU | 62.1 | 58.8 |  | 
GGUGGACAUGAGGAUCACCCAUGUGAGGAUAUCGGCUAUCUACUCGCUGACGGUUGCUCGAGAAGGCACAUUGU | 126 | 206 |  | 
GGUGGACAUGAGGAUCACCCAUGUGAGGAUAUCGGCUGGUACGUGUUGGCUGGCAUCUCGAGAAGGCACAUCGU | 56.2 | 135 |  | 
GGUGGUGUCCGAGGAUAUCGUUAGGCGUUGUUGCGAGAAGGCGGACAUGAGGAUCACCCAUGUUUGAUAAAAGAGGAGGUUGUG | 86.1 | 130 |  | 
GGUGUGAGGCAGGAUAUGCUAUAUGUUAGUAAUGCAGAAGGGUCUACAUGAGGAUCACCCAUGUGUGCGGUUGA | 90.5 | 394 |  | 
GGUUGGCGAGGAUAUACAUGAGGAUCACCCAUGUGAGAGAAAAAAGUGAGUAAGAAAAGUAGAAGGCGCUGACG | 40.1 | 302 |  | 
GGUUGGCGAGGAUAUACAUGAGGAUCACCCAUGUGGUCCUGUGGCUGAUCUUGCCUUUGUAGAAGGCGCAAAUC | 18.5 | 37.8 |  | 
GGUUGUAAUGUCAGCGAGUGUUAGAGAAGGUACAUGAGGAUCACCCAUGUACGUGAUCUUGCGAGUAAGGAUAUCUGUUAUUCA | 5.2 | 5.5 |  | 
GGUUGUCAUCGUCAUCCUUUCUGUACAUGAGGAUCACCCAUGUAGGAUAUGCUGCUCUCGGUGUGGCAGAAGGGCGUGUGUGUU | 40.5 | 50.2 |  | 
GGUUUUGUGUAAGGAUAUGCAUCACUGAGAAAUUUAGUGAGGAAGAUCACAUGAGGAUCACCCAUGUAGAAGGUACACAUGUGG | 57.9 | 89.2 |  | 
GUAAAUCAUGUAGGAUAUGCAUGGCGAAGCUACGCAGAAGGACAUGAGGAUCACCCAUGUUCUAGCGUCUGAGUUCAGAUGCAA | 19.3 | 45.9 |  | 
GUAAUAAAGAUCCAAUUAUACAACAUGAGGAUCACCCAUGUGCAGGAUAUCGUGUGUUUUUUAUUCGAGAAGGGCAAAUUCAUU | 51.9 | 146 |  | 
GUACAGCGACAUGAGGAUCACCCAUGUAGCCGCCGAUCGUCGCAGGAUAUGGCAAAGGUUAACAGUCAGAAGGGUGAUGUUCGA |  |  | 73.6 | 41.3
GUACAGUAGUGAGGAUAUACGAGAUCGAUAGAUCGGCGAUCCAUUUAUACAUGAGGAUCACCCAUGUAGAAGGCACUUCUGUAC | 5.73 | 61.7 |  | 
GUACCUUAUGAGAAGGCGAUCAUAAAACAUGAUCGAGGAUAUCAUGUAAACAUGAGGAUCACCCAUGUAUGGGUAUUAUGGUAC |  |  | 68.7 | 17.5
GUACCUUAUGAGAAGGCGAUCAUUAAACAUGAUCGAGGAUAUCAUGAAAACAUGAGGAUCACCCAUGUAUGGGUAUUAUGGUAC |  |  | 33.6 | 16.4
GUACCUUAUGAGAAGGCGGUCAUGAAACAUGAUCGAGGAUAUCAUGUAAACAUGAGGAUCACCCAUGUAUGGGUAUUAUGGUAG |  |  | 70.2 | 13.8
GUACUACAUGAGGAUCACCCAUGUCAGGAUAUGUGAAUUUCAUCAAAAGAUGAAAUUCGUAGAAGGGACAGUAC | 22.2 | 29.4 |  | 
GUAGAGGAUUGAGGAUAUGCAGAGAGAUCAUGCGCGUCGCGCACAUGAGGAUCACCCAUGUAAGAGCAGAAGGUAACUAUGAAC | 66.8 | 43.4 |  | 
GUAGAGUAGUGAGGAUAUACGAGUACGAUAGUACGGCGAUCCAAUAAUACAUGAGGAUCACCCAUGUAGAAGGCACUUCUCUAC | 8.53 | 98.7 |  | 
GUAGAGUCAGGAUAUACGAGAUCGAAAGAUCGGCGGUCUGUACAUGAGGAUCACCCAUGUAGAAGGGACUCUAC | 16.4 | 94.4 |  | 
GUAGCAUACAGAGGAUAUCUUAACCGGAAACGGACAUGAGGAUCACCCAUGUGGCGAAAGCCUAGGGAGAAGGCUGAAUGCUAC |  |  | 10.2 | 11.1
GUAGCAUACAGAGGAUAUUCAAACCACAAAAGUGGACAUGAGGAUCACCCAUGUGGCGAAAGCCGGGAGAAGGCUGAAUGCUAC |  |  | 15.9 | 14.3
GUAGCAUACCAAGGAUAUUCAUAUAAUAAGUAAACAUGAGGAUCACCCAUGUAGUGAGAGCCUUGGGAGAAGGUGGAAUGCUAC |  |  | 16.6 | 18.3
GUAGCAUACCGAGGAUAUUCAGGGCGUGGAUAUACAUGAGGAUCACCCAUGUGGCGGAAGCCUAGGGAGAAGGCGGGCUGCUAC |  |  | 21.6 | 16.3
GUAGCAUACCGAGGAUAUUCAUACCGGAAACGGACAUGAGGAUCACCCAUGUAGCGAAAGCUUUGGGAGAAGGCGGAAUGCUAC |  |  | 905 | 33.9

Sequence | apparent Kd [1] [nM] | apparent Kd [2] [nM] | apparent Kd [3] [nM] | apparent Kd [4] [nM]
GUAGCAUACCGAGGAUAUUCGUCCGGAUUACGGACAUGAGGAUCACCCAUGUGGCGAAAGCCUUGGGAGAAGGCGGAAUGCUAC |  |  | 732 | 247
GUAGCAUACCGAGGAUAUUCUUACCGGAAACGGACAUGAGGAUCACCCAUGUGGCGAAAGCCUUUGGAGAAGGCGGAAUGCUAC |  |  | 12.4 | 12.4
GUAGCAUACGGAGGAUAUCCAUACCGGAAACGGACAUGAGGAUCACCCAUGUGGCGAAAGCCUUGGGAGAAGGCCGUAUGCUAC |  |  | 4.63 | 3.67
GUAGCAUAGGGAGGAUAUUCAUAUAAUAAAUAAACAUGAGGAUCACCCAUGUGGCGAAAGCCUUGGGAGAAGGCCCAAUGCUAC |  |  | 866 | 36.2
GUAGCAUAGUCAGGAUAUUCAUAUAAUAAAUAAACAUGAGGAUCACCCAUGUGGCGAAAGCCUUGGGAGAAGGGACAAUGCUAC |  |  | 1210 | 90.2
GUAGCAUGCCAAGGAUAUUCAUAUAAUAAGUAAACAUGAGGAUCACCCAUGUAGUGAGAGCCUUGGGAGAAGGUGGGAUGCUAC |  |  | 26.7 | 41.9
GUAGCAUUAUAAGGAUAUUCAUACCGGAAACGGACAUGAGGAUCACCCAUGUGGCGAAAGCCUUGGGAGAAGGUAUUAUGCUAC |  |  | 537 | 24.9
GUAGCAUUCUGAGGAUAUUCAUAUAAUAAAUAAACAUGAGGAUCACCCAUGUGGCGAAAGCCUUGGGAGAAGGCAGUAUGCUAC |  |  | 660 | 42.1
GUAGCUACAUGAGGAUCACCCAUGUAGGAUAUCGCUAUUGUAAUCAUGAAACAUGAUUACAAUAGCGAGAAGGACAUGUGCUAC | 20.9 | 25.2 |  | 
GUAGCUACUAUUAUACAUGAGGAUCACCCAUGUUACAUGGGUAAGGAUAUUGAAGUUAUUAUUAUCAAGAAGGUACUAUGCUAC |  |  | 570 | 102
GUAGCUAUCGGAGGAUAUUCAUGAUACAUGAGGAUCACCCAUGUUAAAGUGGGAGAAGGCCGAUAGCUACAAGAGCGAAAGCUC |  |  | 44.8 | 6.87
GUAGCUAUUAUUAUACAUGAGGAUCACCCAUGUUACAUGUGUAAGGAUAUUGAAGUUUUUAUAAUCAAGAAGGUACUAUGCUAC |  |  | 16.8 | 9.2
GUAGGACAUGAGGAUCACCCAUGUGGGAGGGAACGAGGAUAUGUGAAAGGAUUGAAGAGGACAGAAGGCGUGGAGG |  |  | 44.4 | 35.3
GUAGUGUAUGUAGGAUAUGUGAAGCAAAGCUUCACAGAAGGACAUGAGGAUCACCCAUGUAUUGCAGUCUGCAAUCAGACUGCU | 43.4 | 152 |  | 
GUAUAUAGUGUGAGGAUAUGCUGGUCCUUGGAUCAGCAGAAGGCACAUGAGGAUCACCCAUGUAGUUAAAUAUG | 26.8 | 100 |  | 
GUAUCGUGAGGAUAUCAUGAUUGACUUAGUUUAUGUCAGCGUGAGAAGGCACAUGAGGAUCACCCAUGUGAUUA | 24.7 | 54.9 |  | 
GUAUCGUGAGGAUAUCAUGAUUGACUUUUGUUUUGUCAGCGUGAGAAGGCACAUGAGGAUCACCCAUGUGAUUA | 22.3 | 52.9 |  | 
GUAUCUCCUGACAUGAGGAUCACCCAUGUUUAAUUAUUAAAUCAGGAUAUCCUCUCGAAACGAGAGGAGAAGGGAUAAGAUACU |  |  | 5.66 | 5.72
GUAUCUUACCAAGGAUAUUUAAGAUUUGUGUAGACAUGAGGAUCACCCAUGUGGCCUUAGUCACGGGAGAAGGUGGUUUGAUAC |  |  | 940 | 492
GUAUGGAUUACAGGAUAUGUUAGUUUUAAGUGUAUUGGUUAUUACUUAAUUACAGAAGGGUAUUACAUGAGGAUCACCCAUGUA |  |  | 16 | 11.5
GUAUUUAGAUAAGGAUAUAAGUCUAGGACAUGAGGAUCACCCAUGUGUGUCUUAGAAGGUAUUUGGGUAAUAUUGUUACAGUAA |  |  | 160 | 114
GUAUUUAUAUAAGGAUAUAAGUCUAGGACAUGAGGAUCACCCAUGUGUGUCUUAGAAGGUAUAUAGGUAAUACUGUUACAGUAA |  |  | 86.1 | 23.6
GUCAGCUCGUGAGGAUAUACAACACAGCUUCGGCAGUGUAUUAAGAUCACAUGAGGAUCACCCAUGUAGAAGGCACGAGCUGAU | 13.1 | 209 |  | 
GUCAGCUCGUGAGGAUAUACAACACUGCUUCGGCAGUGUAUUAAGAUAACAUGAGGAUCACCCAUGUAGAAGGCACGAGCUGAU | 5.58 | 8.48 |  | 
GUCAGCUCGUGAGGAUAUACAACACUGCUUCGGCAGUGUAUUAAGAUCACAUGAGGAUCACCCAUGUAGAAGGCACGAUCUGAU | 13.6 | 220 |  | 
GUCAGCUCGUGAGGAUAUACAACACUGCUUCGGCAGUGUAUUAAGCUCACAUGAGGAUCACCCAUGUAGAAGGCACGAGCUGAU | 5.37 | 11.2 |  | 
GUCAGCUCGUGAGGAUAUACAACACUGCUUCGGCCGUGUAUUAAGAUCACAUGAGGAUCACCCAUGUAGAAGGCACGAGCUGAU | 13.6 | 228 |  | 
